Experimental data: article PMC10016935 (RSC Advances, 2023)
Read-outs that look alike come from different tables or passages of the source. One block for each compound: values may come before it.

Tests used:
HSV-2 = details: read-out: EC50 HSV-2; cell-based antiviral activity; cited from earlier work
HSV-1 [1] = assay: HSV replication inhibition assay, HSV-1 in Vero cells; type: cell-based, herpes simplex virus-1; details: for EC50: read-out: HSV-1 EC50 (μM) ± SD; for Selectivity CC50/EC50: Vero CC50 / HSV-1 EC50
Procedure, shortened: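 Confluent Vero monolayers (24-well) got compound in PBS with 2% newborn calf serum and 2 mM L-glutamine, in duplicate, plus clinical-isolate virus at 2 × 10^4 PFU per well, for 1 h at 37 °C. Washed, then compound in DMEM for 24 h. Non-toxic wells (phase-contrast check) were titred by plaque assay (methanol, Giemsa). EC50 used serial dilutions in 96-well format, three-parameter fit, bottom zero.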

HSV-1 [2] = details: read-out: EC50 HSV-1; cell-based antiviral activity; cited from earlier work
[3] = test system: mutant of HSV-1 resistant to acyclovir (TK−); assay: Replication inhibition of acyclovir-resistant HSV-1 mutant; type: cell-based, herpes simplex virus-1; details: Fig. 2C
Cytotoxicity assay = type: cell-based; details: African green monkey, Vero cells
Procedure, shortened: (§1)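 Vero cells in 96-well plates in DMEM with 3% bovine growth serum and 3% newborn calf serum. Serial compound dilutions in medium with 1% DMSO were added 24 h after plating, in duplicate. After 24 or 48 h, MTS was added for 90 min and A490 read. CC50 came from a four-parameter variable-slope fit with bottom fixed at zero.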

Vero cells = assay: Cytotoxicity assay; type: cell-based; details: read-out: Vero CC50 (μM) ± SD, 48 h, MTS, 2 to 4 independent runs
Procedure, shortened: as §1

Compound: Nc1nc2c(ncn2COCCO)c(=O)[nH]1 [acyclovir]
- EC50 (HSV-2): 1400 nM
- inhibition of wild-type HSV-1 (HSV-1 [1]; wild-type virus, Fig. 2C): inhibited only the wild-type virus
- EC50 (HSV-1 [2]): 170 nM
- inhibition of ACV-resistant HSV-1 [3]: inhibited only the wild-type virus

- EC50 (HSV-1 [1]; Human alphaherpesvirus 1, Vero): 0.244 ± 0.097 µM
Compound: Cc1cc(O)c(=O)c(O)cc1C(=O)Nc1ccc2ccc3cccc4ccc1c2c34 [compound 63, 4,6-Dihydroxy-2-methyl-5-oxo-N-(pyren-1-yl)cyclohepta-1,3,6-triene-1-carboxamide]
- CC50 at 48 h (Cytotoxicity assay): 74200 ± 8700 nM

- EC50 (HSV-1 [1]; Human alphaherpesvirus 1, Vero): 0.072 ± 0.021 µM
Compound: Cc1cc(O)c(=O)c(O)cc1C(=O)N1CCc2cc(C3CCCCC3)ccc2C1 [compound 64, 4-(6-Cyclohexyl-1,2,3,4-tetrahydroisoquinoline-2-carbonyl)-2,7-dihydroxy-5-methylcyclohepta-2,4,6-trien-1-one]
- CC50 at 48 h (Cytotoxicity assay): 75700 ± 5300 nM
- Selectivity CC50/EC50 (HSV-1 [1]; listed as C00065): 1050

- EC50 (HSV-1 [1]; Vero cells, 3 to 4 independent runs): 0.306 ± 0.016 µM
Compound: Cc1cc(O)c(=O)c(O)cc1C(=O)NCC1(c2ccc(C(C)C)cc2)CCCC1 [compound 65, Dihydroxy-N-((1-(4-isopropylphenyl)cyclopentyl)methyl)-2-methyl-5-oxocyclohepta-1,3,6-triene-1-carboxamide]
- CC50 (Vero cells): 92.5 ± 7.5 µM
- Selectivity CC50/EC50 (HSV-1 [1]): 302

- EC50 (HSV-1 [1]; Human alphaherpesvirus 1, Vero): 0.296 ± 0.054 µM
Compound: Cc1cc(O)c(=O)c(O)cc1C(=O)N1CCC2(CC1)C1CC3CC(C1)CC2C3 [compound 66, 2,7-Dihydroxy-4-methyl-5-(spiro[adamantane-2,4′-piperidine]-1′-carbonyl)cyclohepta-2,4,6-trien-1-one]
- CC50 at 48 h (Cytotoxicity assay): 23700 ± 3800 nM
